Test results published in article PMC4224617 (Chemistry & biology, 2014).

What was measured:
[1] = biological target: chicken egg white lysozyme (Gallus gallus, UniProt P00698); test: EnzChek fluorescent lysozyme assay, Dixon plot; assay type: biochemical
Method in brief: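 Substrate: fluorescein-labelled Micrococcus lysodeikticus cells (DQ lysozyme substrate). Run according to the kit's instructions. Ki values determined for oligosaccharide test compounds.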

[2] = biological target: T1, Plu2411 (Photorhabdus laumondii, UniProt Q7N4D0); test: LC/MS product detection, GT-only reaction; assay type: biochemical; conditions: α-UDP-GlcNAc as substrate
T1 sequence (Q7N4D0 1-259): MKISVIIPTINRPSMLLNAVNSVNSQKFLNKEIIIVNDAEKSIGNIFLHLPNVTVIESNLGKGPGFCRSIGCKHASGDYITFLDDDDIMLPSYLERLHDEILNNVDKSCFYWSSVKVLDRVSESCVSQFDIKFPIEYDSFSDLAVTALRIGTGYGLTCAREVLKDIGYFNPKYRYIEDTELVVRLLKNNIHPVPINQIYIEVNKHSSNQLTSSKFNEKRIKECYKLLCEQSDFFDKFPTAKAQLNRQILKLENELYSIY

Chain of chicken egg white lysozyme (P00698 19-147): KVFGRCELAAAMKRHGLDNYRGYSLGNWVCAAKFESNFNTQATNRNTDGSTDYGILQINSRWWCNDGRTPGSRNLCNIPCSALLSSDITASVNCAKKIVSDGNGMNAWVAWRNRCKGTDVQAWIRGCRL

Compound | Ki [1] [µM] | LC/MS product detection, GT-only reaction [2]
CC(=O)N[C@H]1[C@H](O[C@H]2[C@H](O)[C@@H](NC(C)=O)[C@@H]3OC[C@H]2O3)O[C@H](CO)[C@@H](O[C@@H]2O[C@H](COP(=O)(O)O)[C@@H](O)[C@H](O)[C@H]2N)[C@@H]1O [compound 5, 5] | 750 ± 410 | 
CC(=O)N[C@H]1[C@@H]2OC[C@@H](O2)[C@@H](O[C@@H]2O[C@H](CO)[C@@H](O[C@@H]3O[C@H](CO)[C@@H](O)[C@H](O)[C@H]3NC(C)=O)[C@H](O)[C@H]2NC(C)=O)[C@@H]1O [compound 2, 2] | 170 ± 130 | 
CC(=O)N[C@H]1[C@@H]2OC[C@@H](O2)[C@@H](O[C@@H]2O[C@H](CO)[C@@H](O[C@@H]3O[C@H](CO)[C@@H](O[C@@H]4O[C@H](CO)[C@@H](O)[C@H](O)[C@H]4NC(C)=O)[C@H](O)[C@H]3NC(C)=O)[C@H](O)[C@H]2NC(C)=O)[C@@H]1O [compound 3, 3] | 300 ± 270 | 
CC(=O)N[C@H]1[C@@H]2OC[C@@H](O2)[C@@H](O[C@@H]2O[C@H](CO)[C@@H](O)[C@H](O)[C@H]2NC(C)=O)[C@@H]1O [compound 1, 1] | 3590 ± 1290 | 
O=c1ccn([C@@H]2O[C@H](COP(=O)(O)OP(=O)(O)O)[C@@H](O)[C@H]2O)c(=O)[nH]1 [UDP] |  | In the GT-only reaction, we could detect UDP and free Glc-NAc products
CC(=O)N[C@H]1[C@H](O[C@H]2[C@H](O)[C@@H](NC(C)=O)[C@@H]3OC[C@H]2O3)O[C@H](CO)[C@@H](O[C@@H]2O[C@H](CO)[C@@H](O)[C@H](O)[C@H]2N)[C@@H]1O [compound 4, 4] | 400 ± 230 | 
